The target in data set [1] is T1, Amine oxidase [flavin-containing] A (Homo sapiens, UniProt P21397).
T1 sequence (P21397 whole entry): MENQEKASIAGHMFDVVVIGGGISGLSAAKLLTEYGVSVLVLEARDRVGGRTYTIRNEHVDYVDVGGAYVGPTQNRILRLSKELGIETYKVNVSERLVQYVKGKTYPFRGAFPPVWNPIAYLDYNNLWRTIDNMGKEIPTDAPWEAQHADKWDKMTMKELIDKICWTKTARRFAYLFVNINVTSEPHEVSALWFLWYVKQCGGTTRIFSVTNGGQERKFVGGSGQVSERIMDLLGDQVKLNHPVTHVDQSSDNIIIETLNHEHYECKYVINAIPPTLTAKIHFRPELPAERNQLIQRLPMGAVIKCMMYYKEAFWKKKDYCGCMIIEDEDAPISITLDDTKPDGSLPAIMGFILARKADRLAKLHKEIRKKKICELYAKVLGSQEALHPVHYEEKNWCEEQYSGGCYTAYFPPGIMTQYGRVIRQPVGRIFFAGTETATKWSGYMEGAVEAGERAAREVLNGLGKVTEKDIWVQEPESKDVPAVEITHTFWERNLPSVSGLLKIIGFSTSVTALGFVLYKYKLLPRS
As to the kind of experiment: Inhibition of human recombinant MAOA expressed in microsomes of baculovirus-infected insect cell using kynuramine as substrate preincubated for 20 mins followed by protein addition measured after 30 mins by fluorescence assay. The method in brief:
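Recombinant human MAO A (baculovirus-infected insect cell microsomes) with kynuramine substrate; inhibitor preincubated 20 min at 37 °C, enzyme then added and incubated 30 min more. Fluorescence at ex/em 320/400 nm. Triplicates, three independent experiments.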

For data set [2], the target named is T2, Amine oxidase [flavin-containing] B (Homo sapiens, UniProt P27338).
T2 sequence (P27338 whole entry): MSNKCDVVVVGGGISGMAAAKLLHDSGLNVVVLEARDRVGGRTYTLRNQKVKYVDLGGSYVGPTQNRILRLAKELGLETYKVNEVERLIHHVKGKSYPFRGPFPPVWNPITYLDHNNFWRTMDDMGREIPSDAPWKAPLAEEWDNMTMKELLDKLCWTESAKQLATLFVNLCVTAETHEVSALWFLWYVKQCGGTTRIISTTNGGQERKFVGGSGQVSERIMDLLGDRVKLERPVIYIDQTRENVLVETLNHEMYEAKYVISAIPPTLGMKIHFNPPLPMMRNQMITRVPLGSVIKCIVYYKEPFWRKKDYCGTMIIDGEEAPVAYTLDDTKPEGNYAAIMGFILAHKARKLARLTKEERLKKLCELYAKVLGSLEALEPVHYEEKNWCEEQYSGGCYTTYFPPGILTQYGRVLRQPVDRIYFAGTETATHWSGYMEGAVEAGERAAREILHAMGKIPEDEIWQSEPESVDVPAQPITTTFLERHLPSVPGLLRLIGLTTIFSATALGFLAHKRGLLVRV
As to the kind of experiment: Inhibition of human recombinant MAOB expressed in microsomes of baculovirus-infected insect cell using kynuramine as substrate preincubated for 20 mins followed by protein addition measured after 30 mins by fluorescence assay.

The target of data set [3] is T3, Acetylcholinesterase (Electrophorus electricus, UniProt O42275). Put plainly: Inhibition of electric eel AChE using acetylthiocholine iodide as substrate preincubated for 20 mins followed by substrate addition measured for 5 mins by spectrophotometric Ellman's method. For orientation: In Ellman's method for cholinesterases, released thiocholine reacts with DTNB.

Data set [4] can be described thus: Apparent permeability across apical to basolateral side in MDCK2-MDR1 cells at 5 to 75 uM by UV-visible spectroscopic method. Particulars: dog, MDCK-MDR1. It counts as ADME, cell-based, Canis lupus familiaris. The method in brief: (§1)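 Acceptor concentrations measured by UV–visible spectroscopy against PBS calibration curves linear over 5–75 µM. Papp (cm/sec) = (VA/(area × time)) × ([drug]acceptor/[drug]initial). Triplicates, three experiments.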

Data set [5] is described as follows: Apparent permeability across basolateral to apical side in MDCK2-MDR1 cells at 5 to 75 uM by UV-visible spectroscopic method. Type of data set: ADME, cell-based, Canis lupus familiaris. Particulars: dog, MDCK-MDR1. The method in brief: as §1
Data set [6] in a line: Efflux ratio of apparent permeability across basolateral to apical side over apical to basolateral side in MDCK2-MDR1 cells at 5 to 75 uM by UV-visible spectroscopic method. Type of data set: ADME, cell-based, Canis lupus familiaris. Particulars: dog, MDCK-MDR1. The method in brief:
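Canine kidney MDCKII-MDR1 cells (retrovirally transfected with human MDR1 cDNA), cultured in DMEM and seeded at 100000 cells/cm2 on 0.4 µm-pore Transwell inserts. […] Apical-to-basolateral and basolateral-to-apical transport were measured, with compound quantified by UV-vis absorbance against PBS calibration curves (5–75 µM). ER = Papp BL-AP / Papp AP-BL. Triplicates, three experiments.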

In a further data set the target is Cholinesterase (Equus caballus, UniProt P81908). As to the kind of experiment: Inhibition of equine serum BChE using butyrylthiocholine iodide as substrate preincubated for 20 mins followed by substrate addition measured for 5 mins by spectrophotometric Ellman's method. The method in brief: (§2)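 BChE from equine serum (13 U/mg), Ellman spectrophotometric method run in 96-well format. Seven inhibitor concentrations, 10^-4 to 10^-10 M, each in triplicate. IC50 from non-linear regression of response against log(concentration). […] Mean of three independent experiments.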

For data set [7], the system named is SH-SY5Y. Put plainly: Neuroprotective activity against oligomycin-A-induced oxidative injury in human SH-SY5Y cells assessed as increase in cell viability at 1 uM after 24 hrs by MTT assay. Type of data set: functional, cell-based. The method in brief:
(§3)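 SH-SY5Y cells incubated 24 h with compound at 1 or 10 µM together with H2O2 300 µM, oligomycin-A 10 µM or rotenone 20 µM. Viability by MTT, as % of cells given neither insult nor compound. Triplicates, three repeats; mean ± SD; two-way ANOVA with Bonferroni post hoc test.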
(Tetrazolium dyes change colour on reduction, which living cells bring about.)

The test system of data set [8] is SH-SY5Y. Put plainly: Neuroprotective activity against oligomycin-A-induced oxidative injury in human SH-SY5Y cells assessed as increase in cell viability at 10 uM after 24 hrs by MTT assay. Type of data set: functional, cell-based. The method in brief: as §3
The nature of data set [9]: Kinetic aqueous solubility of the compound in Tris-HCl buffer at pH 7.4 by turbidimetric method. It counts as physicochemical. Particulars: for log(Kinetic_solubility): buffer. The method in brief:
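DMSO stocks added in portions to 50 mM Tris-HCl pH 7.4 at room temperature. Light scattering read as UV absorbance increase at 580–780 nm; solubility from a bilinear fit of absorbance versus µL DMSO. Reported as logS (mol/L), mean ± SEM of three independent assays.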

A short description of data set [10]: Lipophilicity index, Log K of the compound at 1 mM by RP-HPLC method. It counts as physicochemical. To be noted: 1000 µM.
For data set [11], the target named is Cholinesterase (Equus caballus) (UniProt P81908). As to the kind of experiment: Inhibition of equine serum BChE at 10 uM using butyrylthiocholine iodide as substrate preincubated for 20 mins followed by substrate addition measured for 5 mins by spectrophotometric Ellman's method relative to control. The method in brief: as §2
Data set [12] concerns SH-SY5Y. As to the kind of experiment: Cytotoxicity against human SH-SY5Y cells assessed as inhibition of cell growth after 24 hrs by MTT assay. Type of data set: cell-based. The method in brief: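 SH-SY5Y cells exposed 24 h at 37 °C to 0.1, 1, 5, 10 and 50 µM; viability read by MTT at 570 nm versus untreated cells. […] Means ± SD, n = 3.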
The subject of data set [13] is SH-SY5Y. Put plainly: Neuroprotective activity against H2O2-induced oxidative injury in human SH-SY5Y cells assessed as increase in cell viability at 1 to 10 uM after 24 hrs by MTT assay. Type of data set: functional, cell-based. The method in brief:
as §3

Data set [14] concerns SH-SY5Y. Put plainly: Neuroprotective activity against rotenone-induced oxidative injury in human SH-SY5Y cells assessed as increase in cell viability at 1 uM after 24 hrs by MTT assay. It counts as functional, cell-based. The method in brief: as §3
In data set [15] the test system is SH-SY5Y. Put plainly: Neuroprotective activity against rotenone-induced oxidative injury in human SH-SY5Y cells assessed as increase in cell viability at 10 uM after 24 hrs by MTT assay. Type of data set: functional, cell-based. The method in brief:
as §3

Data set [16] deals with T1, Amine oxidase [flavin-containing] A. Put plainly: Inhibition of human recombinant MAOA expressed in microsomes of baculovirus-infected insect cell at 10 uM using kynuramine as substrate preincubated for 20 mins followed by protein addition measured after 30 mins by fluorescence assay relative to control. Particulars: 0.5 h. The method in brief: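 Recombinant human MAO A (baculovirus-infected insect cell microsomes) with kynuramine substrate; inhibitor preincubated 20 min at 37 °C, enzyme then added and incubated 30 min more. Fluorescence at ex/em 320/400 nm. […] Triplicates, three independent experiments.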

Data set [17] addresses T3, Acetylcholinesterase. Put plainly: Mixed-type inhibition of electric eel AChE using S-acetylthiocholine as substrate preincubated for 20 mins followed by substrate addition measured for 5 mins by Lineweaver-Burk plot method.

Data on seven compounds can be found in ChEMBL document CHEMBL4425129, “Exploring Basic Tail Modifications of Coumarin-Based Dual Acetylcholinesterase-Monoamine Oxidase B Inhibitors: Identification of Water-Soluble, Brain-Permeant Neuroprotective Multitarget Agents” (J Med Chem, 2016).

pIC50, pKi: −log10 of the molar value. Calls of active or inactive are those of the source. The rule behind the calls is not given here.

Chain of Cholinesterase (Equus caballus) (P81908 whole entry): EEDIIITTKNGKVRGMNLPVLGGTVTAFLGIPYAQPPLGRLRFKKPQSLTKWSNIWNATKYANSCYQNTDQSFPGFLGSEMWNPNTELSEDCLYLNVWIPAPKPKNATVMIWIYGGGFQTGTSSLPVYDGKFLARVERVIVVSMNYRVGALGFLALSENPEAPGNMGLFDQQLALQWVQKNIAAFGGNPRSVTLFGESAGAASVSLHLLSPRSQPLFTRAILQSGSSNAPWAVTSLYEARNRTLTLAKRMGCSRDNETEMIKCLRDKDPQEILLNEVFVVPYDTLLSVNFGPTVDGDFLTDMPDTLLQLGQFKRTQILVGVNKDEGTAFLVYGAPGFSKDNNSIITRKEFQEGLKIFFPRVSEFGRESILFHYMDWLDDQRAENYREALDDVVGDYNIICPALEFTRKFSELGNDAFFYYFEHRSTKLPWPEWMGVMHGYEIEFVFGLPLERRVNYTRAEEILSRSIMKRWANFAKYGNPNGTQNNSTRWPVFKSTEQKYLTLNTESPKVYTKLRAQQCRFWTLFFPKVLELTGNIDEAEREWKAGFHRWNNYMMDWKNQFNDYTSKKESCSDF
T3 sequence (O42275 whole entry): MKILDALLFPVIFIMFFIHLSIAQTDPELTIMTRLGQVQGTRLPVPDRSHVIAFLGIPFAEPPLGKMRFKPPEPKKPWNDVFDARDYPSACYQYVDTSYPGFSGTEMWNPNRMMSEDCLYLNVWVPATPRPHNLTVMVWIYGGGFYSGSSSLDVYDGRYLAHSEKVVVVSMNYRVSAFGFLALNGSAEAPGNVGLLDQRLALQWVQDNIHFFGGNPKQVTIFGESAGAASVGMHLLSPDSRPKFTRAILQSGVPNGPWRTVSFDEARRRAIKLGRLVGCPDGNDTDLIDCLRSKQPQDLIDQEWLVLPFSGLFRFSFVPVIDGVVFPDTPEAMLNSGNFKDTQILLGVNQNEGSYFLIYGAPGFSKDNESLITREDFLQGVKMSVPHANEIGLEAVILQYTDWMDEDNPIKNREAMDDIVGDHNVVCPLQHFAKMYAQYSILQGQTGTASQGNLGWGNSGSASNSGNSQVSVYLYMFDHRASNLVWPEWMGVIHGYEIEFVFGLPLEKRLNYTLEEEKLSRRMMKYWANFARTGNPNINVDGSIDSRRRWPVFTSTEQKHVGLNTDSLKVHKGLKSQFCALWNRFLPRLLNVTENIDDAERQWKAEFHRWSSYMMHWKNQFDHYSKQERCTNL
Chain of Cholinesterase (P81908 whole entry): as the sequence (P81908 whole entry) above

Regarding `Cc1c(C)c2ccc(OCC3CCCN(Cc4cccc(Br)c4)C3)cc2oc1=O.Cl` (racemic), the pIC50 (as a rule, the negative decadic logarithm of the IC50, by convention in mol/L) is 6.09 in data set [1], 6.96 in data set [2] and 5.72 against Acetylcholinesterase [3]. For the same compound, the apical-to-basolateral permeability (Papp A→B) (commonly how fast a substance crosses the layer from the apical side) at up to 75 µM in [4] is 0.84 ×10⁻⁶ cm/s. Moreover, the apparent permeability from basolateral to apical (Papp B→A) (as a rule, how fast a substance crosses the layer from the basolateral side) at up to 75 µM in [5] was 2.16 ×10⁻⁶ cm/s. In addition, the efflux ratio (usually the permeability from basolateral to apical divided by that in the opposite direction, in the common usage) at up to 75 µM in [6] stood at 2.56.
In the case of `Cc1c(C)c2ccc(OCC3CCN(Cc4ccccc4)CC3)cc2oc1=O.Cl`, the negative-log IC50 (pIC50) was 5.62 in data set [1], 6.98 in data set [2], 5.78 against Acetylcholinesterase [3] and 5.33 against Cholinesterase. In addition, the result in the data set with SH-SY5Y [7] and in the data set with SH-SY5Y [8] was inactive. Further, in data set [9], the “log(Kinetic_solubility)” value is -4.25. Besides, in data set [10], the “log K” value was found to be 1.98.
For `Cc1c(C)c2ccc(OCC3CCCN(C)C3)cc2oc1=O.Cl` (racemic), the negative logarithm of the IC50 (pIC50) in data set [1] is 5.03; in data set [2] it was 6.86; on Acetylcholinesterase [3] it was 6.10; in the data set with SH-SY5Y [12] it was 4.52. The inhibition (usually the drop in the measured response relative to a control, in per cent) in data set [11] stood at 19%. In addition, the outcome in the data set with SH-SY5Y [13], in the data set on SH-SY5Y [14] and in the data set on SH-SY5Y [15] was Active. Also, the result with SH-SY5Y [7] and in the data set on SH-SY5Y [8] was inactive. Besides, the apical-to-basolateral permeability (Papp A→B) at up to 75 µM in data set [4] came out at 22.3 ×10⁻⁶ cm/s. In data set [5], the Papp B→A at up to 75 µM stood at 20.2 ×10⁻⁶ cm/s. The efflux ratio at up to 75 µM in data set [6] was determined as 0.9. The “log(Kinetic_solubility)” value in [9] is -3.67. Besides, the “log K” value in data set [10] was 1.14.
As to `Cc1c(C)c2ccc(OCC3CCCN(Cc4ccccc4)C3)cc2oc1=O` (racemic), the result in the data set on SH-SY5Y [13], in the data set on SH-SY5Y [7], in the data set on SH-SY5Y [8], with SH-SY5Y [14] and with SH-SY5Y [15] was Active.
Turning to `Cc1c(C)c2ccc(OCC3CCN(Cc4ccc(Cl)cc4)CC3)cc2oc1=O`, the inhibition at 10 µM in data set [16] was found to be 37%. The negative-log IC50 (pIC50) is 6.21 in data set [2] and 5.02 on Acetylcholinesterase [3]. Besides, in data set [11], the inhibition was determined as 19%.
For the compound `Cc1c(C)c2ccc(OCC3CCCN(Cc4ccccc4)C3)cc2oc1=O.Cl` (racemic), the negative-log IC50 (pIC50) in data set [1] was 5.55; against Acetylcholinesterase [3] it was 5.99; at Cholinesterase it was 5.47; in the data set with SH-SY5Y [12] it was 4.36. For the same compound, the pKi (as a rule, the Ki on a negative log10 scale, so that one unit is a factor of ten) on Acetylcholinesterase [17] is 5.86. Also, in [4], the Papp A→B at up to 75 µM stood at 24.3 ×10⁻⁶ cm/s. Moreover, the Papp B→A at up to 75 µM in data set [5] came out at 14.8 ×10⁻⁶ cm/s. Moreover, the efflux ratio at up to 75 µM in [6] is 0.61. In data set [9] (Tris-HCl buffer, read-out: Kinetic_solubility), the solubility kinetic was determined as 119 µM. For the same compound, the “log(Kinetic_solubility)” value in data set [9] is reported as -3.92. The “log K” value in data set [10] came out at 2.01.
`Cc1c(C)c2ccc(OCC3CCCN(Cc4cccc(Br)c4)C3)cc2oc1=O` (racemic): the inhibition in data set [11] was found to be 30%. Besides, the result with SH-SY5Y [13], in the data set with SH-SY5Y [7], with SH-SY5Y [8], in the data set with SH-SY5Y [14] and in the data set on SH-SY5Y [15] was Active.
